Our source for the Activity, LD50 and Drug metabolism values is ChEMBL document CHEMBL4270555, “Synthesis and biological evaluation of magnolol derivatives as melatonergic receptor agonists with potential use in depression” (Eur J Med Chem, 2018).

Calls of active or inactive are those of the source. No cut-off for these calls is given here.

For data set [1], the system named is Mus musculus. The data set can be described thus: Toxicity in Kunming mouse assessed as effect in spontaneous locomotor activity by measuring total distance travelled at 10 to 40 mg/kg, po by open field test. The class given is organism-based. The following applies: in vivo. In outline:
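Male Kunming mice, 18–20 g, group-housed at 22 ± 2 °C on 12 h light/dark, given oral doses of 10, 20 or 40 mg/kg before behavioural testing. Each animal placed in the centre of a black open-field box (24 × 24 × 40 cm) for 30 s adaptation, then explored freely for 6 min. Line crossings and distance recorded. Mean ± SEM, n = 10.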

The test system of data set [2] is Mus musculus. The data set can be described thus: Increase in norepinephrine level in Kunming mouse striatum at 40 mg/kg, po treated for 7 days by HPLC-ECD analysis. Format: functional, organism-based. The essentials:
(§1)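 Male Kunming mice (18–20 g) given vehicle or 40 mg/kg for 7 days, then killed by cervical dislocation. Frontal cortex, hippocampus, striatum, hypothalamus and thalamus dissected on ice, homogenized in ice-cold 0.2 M perchloric acid with 0.1 mM EDTA, centrifuged 15,000 rpm, 20 min, 4 °C. Supernatant analysed by HPLC-ECD at +0.50 V; phosphate/octanesulfonate mobile phase pH 3.0 with 12% methanol. Levels in ng/g, mean ± SEM.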

The test system of data set [3] is Mus musculus. The data set is described as follows: Increase in ratio of 5-hydroxyindole-3-acetic acid to 5-hydroxytryptamine level in Kunming mouse hypothalamus at 40 mg/kg, po treated for 7 days by HPLC-ECD analysis. The class given is functional, organism-based. The essentials: as §1
Data set [4] deals with Mus musculus. The data set can be described thus: Decrease in dopamine level in Kunming mouse hippocampus at 40 mg/kg, po treated for 7 days by HPLC-ECD analysis. Format: functional, organism-based. The essentials:
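Male Kunming mice received vehicle or 40 mg/kg for 7 days, then were killed by cervical dislocation and the brain regions dissected on ice. Tissue was homogenized in ice-cold 0.2 M perchloric acid with 0.1 mM EDTA and centrifuged at 15,000 rpm, 20 min, 4 °C. Supernatant was analyzed by HPLC-ECD (+0.50 V; phosphate/octanesulfonate mobile phase, pH 3.0). Results in ng/g, mean ± SEM.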

Data set [5] has as its system Mus musculus. The data set can be described thus: Increase in ratio of 3,4-dihydroxyphenylacetic acid and 4-hydroxy-3-methoxyphenylacetic acid to dopamine level in Kunming mouse frontal cortex at 40 mg/kg, po treated for 7 days by HPLC-ECD analysis. The class given is functional, organism-based. In outline:
as §1

The test system of data set [6] is Mus musculus. The data set is described as follows: Increase in ratio of 3,4-dihydroxyphenylacetic acid and 4-hydroxy-3-methoxyphenylacetic acid to dopamine level in Kunming mouse thalamus at 40 mg/kg, po treated for 7 days by HPLC-ECD analysis. Format: functional, organism-based. The essentials:
as §1

In a further data set the test system is Rattus norvegicus. The data set can be described thus: Toxicity in Sprague-Dawley rat assessed as skin rashes at 2000 mg/kg, po measured over 4 hrs. Format: organism-based. The following applies: in vivo. In outline: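 Acute oral toxicity run per OECD 425 in adult SD rats (180–220 g). Six animals per group: vehicle control (0.5% CMC-Na, oral), male rats and female rats each dosed orally at 2000 mg/kg. Animals were watched continuously for the first 4 h for behavior, breathing, cutaneous signs (irritation, ulceration, caustic injury, skin rashes), sensory nervous and gastrointestinal effects. Later checks were hourly for 24 h, then every 6 h for 48 h.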

The nature of data set [7]: Toxicity in po dosed Sprague-Dawley rat measured continuously for first 4 hrs followed by measured every hour for next 24 hrs and at 6 hrs intervals for following 48 hrs post dose. Format: organism-based. The conditions noted are these: in vivo. The essentials:
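Followed OECD 425 in adult SD rats (180–220 g), three groups of six. Vehicle control received 0.5% CMC-Na orally; separate male and female groups received 2000 mg/kg orally. Endpoints observed: behaviour, breathing, cutaneous effects, sensory nervous system responses, gastrointestinal effects and deaths.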

Data set [8] can be described thus: Drug metabolism in Sprague-Dawley rat feces assessed as 2'-hydroxy-5'-(1-hydroxyallyl)-5-propylbiphenyl-2-yl hydrogen sulfate formation at 100 mg/kg, po by UPLC-IT-TOF-MS analysis. The class given is ADME, organism-based. The following applies: in vivo. The essentials:
(§2)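 Rats (n = 6) housed in metabolic cages received 100.0 mg/kg orally; controls received 0.5% CMC-Na. Plasma, urine and faeces were collected and analyzed by LC-IT-TOF-MS on a C18 column at 30 °C. Gradient 5–100% acetonitrile with 0.05% formic acid over 18 min at 0.2 mL/min; positive and negative ion MS/MS.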

Data set [9] can be described thus: Drug metabolism in Sprague-Dawley rat urine assessed as (2S,3S,4S,5R,6S)-6-(5-acryloyl-2'-hydroxy-5'-(1-hydroxyallyl)biphenyl-2-yloxy)-3,4,5-trihydroxytetrahydro-2H-pyran-2-carboxylic acid formation at 100 mg/kg, po by UPLC-IT-TOF-MS analysis. The class given is ADME, organism-based. The conditions noted are these: in vivo. The essentials:
(§3)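 Male/unspecified SD rats (n = 6) housed individually in metabolic cages, dosed orally at 100.0 mg/kg; controls given 0.5% CMC-Na orally. Plasma, urine and faeces collected. LC-IT-TOF-MS on C18 column at 30 °C, formic acid (0.05%) water/acetonitrile gradient 5–100% B over 18 min, 0.2 mL/min; positive and negative ion modes with automatic MS/MS.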

Data set [10] is described as follows: Drug metabolism in Sprague-Dawley rat plasma assessed as 2S,3S,4S,5R,6S)-6-(5,5'-diallyl-2'-((2S,3R,4S,5S,6R)-3,4,5-trihydroxy-6-(hydroxymethyl)tetrahydro-2H-pyran-2-yloxy)biphenyl-2-yloxy)-3,4,5-trihydroxytetrahydro-2H-pyran-2-carboxylic acid formation at 100 mg/kg, po by UPLC-IT-TOF-MS analysis. Format: ADME, organism-based. The conditions noted are these: in vivo. The essentials: as §2

Data set [11] is described as follows: Drug metabolism in Sprague-Dawley rat feces assessed as 1-(5'-allyl-2'-hydroxy-6-((2S,3R,4S,5S,6R)-3,4,5-trihydroxy-6-(hydroxymethyl)tetrahydro-2H-pyran-2-yloxy)biphenyl-3-yl)prop-2-en-1-one formation at 100 mg/kg, po by UPLC-IT-TOF-MS analysis. The class given is ADME, organism-based. The following applies: in vivo. In outline:
as §2

The nature of data set [12]: Drug metabolism in Sprague-Dawley rat urine assessed as 1-(2'-hydroxy-5'-(1-hydroxyallyl)-6-((2S,3R,4S,5S,6R)-3,4,5-trihydroxy-6-(hydroxymethyl)tetrahydro-2H-pyran-2-yloxy)biphenyl-3-yl)prop-2-en-1-one formation at 100 mg/kg, po by UPLC-IT-TOF-MS analysis. The class given is ADME, organism-based. The conditions noted are these: in vivo. In outline: as §3
Data set [13] is described as follows: Drug metabolism in Sprague-Dawley rat urine assessed as (2S,3R,4S,5S,6R)-2-(5,5'-diallyl-2'-methoxybiphenyl-2-yloxy)-6-(hydroxymethyl)tetrahydro-2H-pyran-3,4,5-triol formation at 100 mg/kg, po by UPLC-IT-TOF-MS analysis. Format: ADME, organism-based. The following applies: in vivo. In outline: as §3

A word on the LD50: it is the dose expected to kill half of the subjects tested. A lower LD50 goes with greater toxicity. For `C=CCc1ccc(O)c(-c2cc(CC=C)ccc2O[C@@H]2O[C@H](CO)[C@@H](O)[C@H](O)[C@H]2O)c1`, the Activity result in the data set on Mus musculus [1] and with Rattus norvegicus was “Non-Toxic” in each case. Besides, the outcome in the data set with Mus musculus [2], in the data set with Mus musculus [3], in the data set on Mus musculus [4], in the data set on Mus musculus [5] and in the data set on Mus musculus [6] was Active. In data set [7], this molecule gave an LD50 at 76 h above 2000 mg/kg. For the same molecule, the Drug metabolism entry in [8] was “Metabolite_Detected”; in [9] it was “Metabolite_Detected”; in [10], “Metabolite_Notdetected”; in [11], “Metabolite_Notdetected”; in data set [12], “Metabolite_Detected”; in [13], “Metabolite_Detected”.
